# Calls of active or inactive are those of the source. The calls are words filed in the database; no cut-off is given here.
# Key:
# A549 [1] = assay: Cytotoxicity in human A549 cells assessed as reduction in cell viability incubated for 72 hrs by MTT assay; conditions: A549, 72 h
# MCF7 = assay: Cytotoxicity in human MCF7 cells assessed as reduction in cell viability incubated for 72 hrs by MTT assay; format: functional, cell-based; conditions: for IC50: MCF7, 72 h
# Method in brief: (§1)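 Cells pre-incubated 24 h at 37 °C, 5% CO2, then exposed to a range of compound concentrations for 72 h. Viability read as mitochondrial MTT-to-formazan conversion, absorbance at 570 nm.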
# B16 = assay: Cytotoxicity in mouse B16 cells assessed as reduction in cell viability incubated for 72 hrs by MTT assay; format: functional, cell-based; conditions: for IC50: B16, 72 h; method in brief: as §1
# HepG2 [2] = assay: Cytotoxicity in human HepG2 cells assessed as reduction in cell viability incubated for 72 hrs by MTT assay; format: functional, cell-based; conditions: for IC50: HepG2, 72 h; method in brief: as §1
# LNCaP = assay: Cytotoxicity in human LNCAP cells assessed as reduction in cell viability incubated for 72 hrs by MTT assay; format: functional, cell-based; method in brief: as §1
# HeLa = assay: Cytotoxicity in human HeLa cells assessed as reduction in cell viability incubated for 72 hrs by MTT assay; format: functional, cell-based; method in brief: as §1
# [3] = Selectivity index, ratio of IC50 for human LO2 cells to IC50 for human A549 cells; format: toxicity; conditions: LO2 cells versus A549 cells, read-out: Ratio IC50
# Method in brief: (§2)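 Selectivity ratio is L02 IC50 divided by cancer-cell IC50, each taken from the MTT viability assay.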
# [4] = Selectivity index, ratio of IC50 for human LO2 cells to IC50 for human MCF7 cells; format: toxicity; conditions: LO2 cells versus MCF7 cells, read-out: Ratio IC50; method in brief: as §2
# [5] = Selectivity index, ratio of IC50 for human LO2 cells to IC50 for mouse B16 cells; format: toxicity; conditions: LO2 cells versus B16 cells, read-out: Ratio IC50; method in brief: as §2
# [6] = Selectivity index, ratio of IC50 for human LO2 cells to IC50 for human HepG2 cells; format: toxicity; conditions: LO2 cells versus HepG2 cells, read-out: Ratio IC50; method in brief: as §2
# [7] = Selectivity index, ratio of IC50 for human LO2 cells to IC50 for human LNCAP cells; format: toxicity; conditions: LO2 cells versus LNCAP cells, read-out: Ratio IC50; method in brief: as §2
# [8] = Selectivity index, ratio of IC50 for human LO2 cells to IC50 for human HeLa cells; format: toxicity; conditions: LO2 cells versus HeLa cells, read-out: Ratio IC50; method in brief: as §2
# L02 [9] = assay: Cytotoxicity in human LO2 cells assessed as reduction in cell viability at 15 uM incubated for 48 hrs by MTT assay; format: cell-based; conditions: l02, 48 h
# Method in brief: (§3)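 Normal hepatic L02 cells incubated with compound for 48 h. Cell viability measured across a concentration series.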
# L02 [10] = assay: Cytotoxicity in human LO2 cells assessed as reduction in cell viability at 30 uM incubated for 48 hrs by MTT assay; format: cell-based; conditions: l02, 48 h; method in brief: as §3
# HepG2 [11] = assay: Induction of ROS generation in human HepG2 cells at 2 to 6 uM incubated for 24 hrs by DCFH-DA staining based flow cytometry; format: functional, cell-based
# Method in brief: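 HepG2 seeded at 6×10^4 cells/well and grown 24 h, then treated 24 h with 2, 4 or 6 µM. Washed with PBS and serum-free medium, loaded with serum-free DCFH-DA 30 min at 37 °C, washed twice cold. Fluorescence read by flow cytometry at 488/525 nm. Mean ± SEM, n = 3.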
# HepG2 [12] = assay: Ratio of cytotoxicity in human HepG2 cells at 1 uM in presence of 5 mM NAC incubated for 48 hrs by MTT assay to cytotoxicity in human HepG2 cells at 1 uM in absence of 5 mM NAC incubated for 48 hrs by MTT assay; format: functional
# Method in brief: (§4)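 HepG2 cells incubated 48 h with compound at 1, 5 or 10 µM, with or without 5 mM N-acetylcysteine. Ratio is cell viability with NAC divided by viability with compound alone at the same concentration.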
# HepG2 [13] = assay: Ratio of cytotoxicity in human HepG2 cells at 5 uM in presence of 5 mM NAC incubated for 48 hrs by MTT assay to cytotoxicity in human HepG2 cells at 5 uM in absence of 5 mM NAC incubated for 48 hrs by MTT assay; format: functional; method in brief: as §4
# HepG2 [14] = assay: Ratio of cytotoxicity in human HepG2 cells at 10 uM in presence of 5 mM NAC incubated for 48 hrs by MTT assay to cytotoxicity in human HepG2 cells at 10 uM in absence of 5 mM NAC incubated for 48 hrs by MTT assay; format: functional; method in brief: as §4
# HepG2 [15] = assay: Induction of apoptosis in human HepG2 cells assessed as apoptosis level at 6 uM incubated for 24 hrs by FITC-labelled Annexin V/PI staining based flow cytometry (reference value: 2.6%); format: functional
# Method in brief: (§5)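 HepG2 treated 24 h with 2, 4 or 6 µM; 0.1% DMSO vehicle control. Stained with FITC-Annexin V/PI and analysed by flow cytometry 10-15 min after staining. Annexin V+/PI- counted as early/median apoptotic, Annexin V+/PI+ as late apoptotic.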
# HepG2 [16] = assay: Induction of apoptosis in human HepG2 cells assessed as apoptosis level at 2 to 4 uM incubated for 24 hrs by FITC-labelled Annexin V/PI staining based flow cytometry; format: functional, cell-based; method in brief: as §5
# HepG2 [17] = assay: Induction of apoptosis in human HepG2 cells assessed as apoptosis level incubated for 24 hrs by FITC-labelled Annexin V/PI staining based flow cytometry; format: functional, cell-based; method in brief: as §5
# [18] = molecular target: Hepatocyte growth factor receptor (Homo sapiens, UniProt P08581); assay: Inhibition of c-Met (unknown origin)
# Method in brief: (§6)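 Kinase profiling run as a contract service, with ATP at the Km of each kinase.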
# [19] = molecular target: Cyclin-dependent kinase 9 (Homo sapiens, UniProt P50750); assay: Inhibition of CDK9 (unknown origin); method in brief: as §6
# [20] = molecular target: Cyclin-dependent kinase 2 (Homo sapiens, UniProt P24941); assay: Inhibition of CDK2 (unknown origin); method in brief: as §6
# A549 [21] = assay: Cytotoxicity in human A549 cells assessed as reduction in cell viability incubated for 72 hrs by MTT assay
# HepG2 [22] = assay: Induction of apoptosis in human HepG2 cells assessed as apoptosis level at 6 uM incubated for 24 hrs by FITC-labelled Annexin V/PI staining based flow cytometry (reference value: 3.4%); format: functional; method in brief: as §5
# Chain of Hepatocyte growth factor receptor (P08581 whole entry): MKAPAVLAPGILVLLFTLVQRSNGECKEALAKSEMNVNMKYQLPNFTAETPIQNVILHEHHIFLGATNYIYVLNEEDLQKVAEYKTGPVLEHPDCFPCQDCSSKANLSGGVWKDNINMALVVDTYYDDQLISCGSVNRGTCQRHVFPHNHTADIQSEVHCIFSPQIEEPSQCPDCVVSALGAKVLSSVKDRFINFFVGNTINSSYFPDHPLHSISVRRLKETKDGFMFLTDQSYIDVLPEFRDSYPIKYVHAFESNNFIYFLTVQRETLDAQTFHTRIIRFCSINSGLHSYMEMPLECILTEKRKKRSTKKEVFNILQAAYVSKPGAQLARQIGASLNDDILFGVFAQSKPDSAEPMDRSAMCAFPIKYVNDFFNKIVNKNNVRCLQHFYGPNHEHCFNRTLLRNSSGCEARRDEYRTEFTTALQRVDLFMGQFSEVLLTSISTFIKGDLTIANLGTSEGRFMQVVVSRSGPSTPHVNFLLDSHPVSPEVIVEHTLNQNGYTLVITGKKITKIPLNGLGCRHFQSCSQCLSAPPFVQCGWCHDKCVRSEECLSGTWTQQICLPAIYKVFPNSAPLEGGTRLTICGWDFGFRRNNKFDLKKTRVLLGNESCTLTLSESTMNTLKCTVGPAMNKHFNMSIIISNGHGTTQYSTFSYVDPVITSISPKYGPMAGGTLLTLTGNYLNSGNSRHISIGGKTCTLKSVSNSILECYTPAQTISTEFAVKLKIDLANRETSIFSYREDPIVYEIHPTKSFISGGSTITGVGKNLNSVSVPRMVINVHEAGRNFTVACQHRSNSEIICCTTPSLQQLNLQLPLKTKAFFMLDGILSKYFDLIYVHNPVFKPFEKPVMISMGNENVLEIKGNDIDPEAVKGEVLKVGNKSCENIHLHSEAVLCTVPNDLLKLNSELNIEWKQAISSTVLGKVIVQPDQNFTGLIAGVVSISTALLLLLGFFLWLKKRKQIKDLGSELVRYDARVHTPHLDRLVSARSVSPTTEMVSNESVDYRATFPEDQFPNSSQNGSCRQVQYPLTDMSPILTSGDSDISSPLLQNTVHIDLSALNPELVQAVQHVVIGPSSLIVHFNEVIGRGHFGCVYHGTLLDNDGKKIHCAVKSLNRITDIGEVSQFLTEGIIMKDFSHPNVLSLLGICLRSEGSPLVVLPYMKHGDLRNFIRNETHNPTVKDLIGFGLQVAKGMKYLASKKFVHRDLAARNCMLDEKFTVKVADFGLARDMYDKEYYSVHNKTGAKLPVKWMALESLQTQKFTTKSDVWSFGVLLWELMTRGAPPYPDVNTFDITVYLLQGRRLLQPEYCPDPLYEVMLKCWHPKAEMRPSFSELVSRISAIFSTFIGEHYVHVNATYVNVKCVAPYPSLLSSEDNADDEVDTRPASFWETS
# Chain of Cyclin-dependent kinase 9 (P50750 whole entry): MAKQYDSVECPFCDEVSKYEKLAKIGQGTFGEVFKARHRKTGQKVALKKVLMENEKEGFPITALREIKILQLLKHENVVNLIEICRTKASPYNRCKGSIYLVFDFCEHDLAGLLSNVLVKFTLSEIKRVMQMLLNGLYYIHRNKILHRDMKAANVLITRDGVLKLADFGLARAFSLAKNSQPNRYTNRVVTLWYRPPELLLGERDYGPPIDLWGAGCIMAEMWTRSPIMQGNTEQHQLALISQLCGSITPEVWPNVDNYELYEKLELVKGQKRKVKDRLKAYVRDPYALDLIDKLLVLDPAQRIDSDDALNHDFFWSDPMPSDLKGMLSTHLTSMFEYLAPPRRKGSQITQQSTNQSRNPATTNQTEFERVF
structure (smiles),measurement,setting,value
CN1CCN(CCCCOc2c(OCc3ccc(C#N)cc3)cc(O)c3c(=O)cc(-c4ccccc4)oc23)CC1,IC50,A549 [1],2.14 µM
same,Activity,MCF7,Dose-dependent effect
same,IC50,MCF7,2.42 µM
same,Activity,B16,Dose-dependent effect
same,IC50,B16,3.7 µM
same,Activity,HepG2 [2],Dose-dependent effect
same,IC50,HepG2 [2],0.59 µM
same,Activity,LNCaP,Dose-dependent effect
same,IC50,LNCaP,1.72 µM
same,Activity,HeLa,Dose-dependent effect
same,IC50,HeLa,2.65 µM
same,selectivity ratio,[3],4.3 to 27
same,selectivity ratio,[4],4.3 to 27
same,selectivity ratio,[5],4.3 to 27
same,selectivity ratio,[6],27
same,selectivity ratio,[7],4.3 to 27
same,selectivity ratio,[8],4.3 to 27
same,Activity,L02 [9],Non-Toxic
same,Activity,L02 [10],Toxic
same,Activity,HepG2 [11],Dose-dependent effect
same,Ratio,HepG2 [12],2.7
same,Ratio,HepG2 [13],5.5
same,Ratio,HepG2 [14],7
same,Activity,HepG2 [15],30.7%
same,Activity,HepG2 [16],inactive
same,Activity,HepG2 [17],Dose-dependent effect
same,IC50,[18],35 µM
same,IC50,[19],0.87 µM
same,IC50,[20],6.7 µM
same,Activity,A549 [21],Dose-dependent effect
CCN(CC)CCCOc1c(OCc2ccccc2)cc(O)c2c(=O)cc(-c3ccccc3)oc12,IC50,A549 [1],3.62 µM
same,IC50,MCF7,3.21 µM
same,IC50,B16,4.9 µM
same,IC50,HepG2 [2],3.01 µM
COc1ccccc1-c1cc(=O)c2c(O)cc(OCCCCN3CCN(C)CC3)c(OC)c2o1,IC50,A549 [1],6.79 µM
same,IC50,MCF7,5.43 µM
same,IC50,B16,9.3 µM
same,IC50,HepG2 [2],2.33 µM
CCN(CC)CCCCOc1c(OCc2ccccc2)cc(O)c2c(=O)cc(-c3ccccc3)oc12,IC50,A549 [1],3.91 µM
same,IC50,MCF7,1.92 µM
same,IC50,B16,4.88 µM
same,IC50,HepG2 [2],1.65 µM
COc1c(OCCCCN2CCN(C)CC2)cc(O)c2c(=O)cc(-c3ccc(F)cc3Br)oc12,IC50,A549 [1],2.98 µM
same,IC50,MCF7,3.09 µM
same,IC50,B16,3.44 µM
same,IC50,HepG2 [2],2.13 µM
COc1c(OCCCCN2CCN(C)CC2)cc(O)c2c(=O)cc(-c3ccc(C(F)(F)F)cc3)oc12,IC50,A549 [1],2.89 µM
same,IC50,MCF7,2.98 µM
same,IC50,B16,4.99 µM
same,IC50,HepG2 [2],2.4 µM
O=c1[nH]cc(F)c(=O)[nH]1 [FLUOROURACIL],IC50,MCF7,14.7 µM
same,IC50,B16,1.19 µM
O=c1cc(-c2ccccc2)oc2c(OCCCN3CCOCC3)c(OCc3ccccc3)cc(O)c12,IC50,A549 [1],8.91 µM
same,IC50,MCF7,8.72 µM
same,IC50,B16,10 µM
same,IC50,HepG2 [2],2.43 µM
O=c1cc(-c2ccccc2)oc2c(OCCN(CCO)CCO)c(OCc3ccccc3)cc(O)c12,IC50,A549 [1],6.4 µM
same,IC50,MCF7,6.07 µM
same,IC50,B16,3.69 µM
same,IC50,HepG2 [2],3.17 µM
CN1CCN(CCOc2c(OCc3ccccc3)cc(O)c3c(=O)cc(-c4ccccc4)oc23)CC1,IC50,A549 [1],4.41 µM
same,IC50,MCF7,4.43 µM
same,IC50,B16,4.37 µM
same,IC50,HepG2 [2],2.89 µM
COc1c(OCCCCN2CCN(C)CC2)cc(O)c2c(=O)cc(-c3ccc([N+](=O)[O-])cc3)oc12,IC50,A549 [1],3.21 µM
same,IC50,MCF7,4.09 µM
same,IC50,B16,2.89 µM
same,IC50,HepG2 [2],2.62 µM
CN(C)CCCOc1c(OCc2ccccc2)cc(O)c2c(=O)cc(-c3ccccc3)oc12,IC50,A549 [1],2.91 µM
same,IC50,MCF7,3.21 µM
same,IC50,B16,5.42 µM
same,IC50,HepG2 [2],4.95 µM
O=c1cc(-c2ccccc2)oc2c(OCCCCN(CCO)CCO)c(OCc3ccccc3)cc(O)c12,IC50,A549 [1],4.35 µM
same,IC50,MCF7,1.09 µM
same,IC50,B16,3.76 µM
same,IC50,HepG2 [2],3.14 µM
CN1CCN(CCCCOc2c(OCc3ccco3)cc(O)c3c(=O)cc(-c4ccccc4)oc23)CC1,IC50,A549 [1],3.6 µM
same,IC50,MCF7,2.77 µM
same,IC50,B16,3.53 µM
same,IC50,HepG2 [2],4.11 µM
COc1c(OCCCCN2CCN(C)CC2)cc(O)c2c(=O)cc(-c3ccc(Br)cc3)oc12,IC50,A549 [1],2.13 µM
same,IC50,MCF7,3.21 µM
same,IC50,B16,4.33 µM
same,IC50,HepG2 [2],2.32 µM
CN1CCN(CCCCOc2c(OCc3ccccc3)cc(O)c3c(=O)cc(-c4ccccc4)oc23)CC1,IC50,A549 [1],2.91 µM
same,IC50,MCF7,2.93 µM
same,IC50,B16,2.37 µM
same,IC50,HepG2 [2],1.5 µM
same,Activity,HepG2 [11],Dose-dependent effect
same,Activity,HepG2 [22],20.7%
same,Activity,HepG2 [16],inactive
same,Activity,HepG2 [17],Dose-dependent effect

# Source: ChEMBL document CHEMBL4190366, “Discovery and synthesis of novel Wogonin derivatives with potent antitumor activity in vitro” (Eur J Med Chem, 2017)
